HNF4A DNA FP – change in binding of human HNF4 alpha to DNA; HNF4a-FITC DNA binding, fluorescence polarization, 1 h; activity change, % at 10 µM; 0.3% of 360,000 active; AID 1224865; in the data active = activity change above about 30%, passing the limit was not always enough
NadD block – NadD (S. aureus) enzyme inhibition. purified NadD enzyme, colorimetric absorbance read-out. inhibition, % at 20 µM. 0.78% of 360,000 active. AID 602399; in the data active = inhibition above about 26%
PP1 inh – PP1-alpha (human) inhibition in PP5 counter-screen. P62136. purified PP1alpha, OMFP fluorescence. inhibition, % at 6.7 µM. 0.9% of 320,000 active. AID 2235;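 active = inhibition above the mean inhibition of all tested compounds plus 3 SD, computed separately for each screening campaign, cut at about 15% in these data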
Target sequence (P62136 whole entry, looked up): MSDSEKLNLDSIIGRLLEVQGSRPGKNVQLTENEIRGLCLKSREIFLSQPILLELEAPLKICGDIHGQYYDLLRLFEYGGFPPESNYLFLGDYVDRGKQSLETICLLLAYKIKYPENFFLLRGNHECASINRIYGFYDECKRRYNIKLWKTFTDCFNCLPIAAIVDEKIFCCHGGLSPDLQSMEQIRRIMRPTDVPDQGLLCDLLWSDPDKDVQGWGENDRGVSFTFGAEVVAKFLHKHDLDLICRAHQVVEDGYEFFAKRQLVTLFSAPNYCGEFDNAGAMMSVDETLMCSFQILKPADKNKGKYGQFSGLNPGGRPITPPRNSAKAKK
CSN inh – blocks human CSN-mediated cullin deneddylation; 0.38% of 360,000 active; inhibition, % at 12.5 µM; Q92905; Purified CSN, SCF-Nedd8-OG deneddylation, fluorescence polarization;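 active = pattern-corrected inhibition above about 35%, with an unprinted fluorescence ratio check between 0.5 and 1.5, limit read from the data, passing the limit was not always enough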;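 note: 0% = enzyme with substrate and 100% = substrate without enzyme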
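Test system: Human Csn5 produced in HEK293T cells | Compound: 12.5 µM single point | Times: 90 min, room temperature | Signal: Fluorescence polarization readout | Read-out basis: % inhibition of substrate cleavage by Csn5 | Controls: no-enzyme wells high, enzyme-with-substrate wells low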
Rpn11 block – blocks the human proteasome subunit Rpn11; O00487; human 26S proteasome, Ub4-pepOG fluorescence polarization; 20S core pre-blocked with epoxomicin; inhibition, % at 20 µM; 0.59% of 360,000 active; AID 588493;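 active = inhibition at 20 µM, scaled to each plate's controls, above about 33%, limit read from the data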
Target sequence (O00487 whole entry, looked up): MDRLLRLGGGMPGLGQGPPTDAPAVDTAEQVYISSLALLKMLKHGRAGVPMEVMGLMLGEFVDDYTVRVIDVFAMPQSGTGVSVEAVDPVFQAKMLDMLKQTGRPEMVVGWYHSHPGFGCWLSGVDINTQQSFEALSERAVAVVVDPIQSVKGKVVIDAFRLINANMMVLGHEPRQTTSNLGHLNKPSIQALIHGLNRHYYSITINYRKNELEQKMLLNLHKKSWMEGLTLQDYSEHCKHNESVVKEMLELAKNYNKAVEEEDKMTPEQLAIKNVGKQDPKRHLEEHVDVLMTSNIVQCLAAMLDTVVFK
TPT1 inhibitor – blocks Candida albicans tRNA 2'-phosphotransferase; inhibition, % at 5 µM; 0.81% of 300,000 active; recombinant caTPT1, FP RNA substrate dephosphorylation; AID 1962;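 active = inhibition above the mean of all tested compounds plus 3 SD, set per screening campaign, cut at about 24% in these data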;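 note: plate controls were DMSO alone for no effect and ferristatin control at 100 nM for full effect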
Numbers without * were called inactive; . = not tested or not shown. In the library only some 2.7% were active in any assay of this set; here they are far more common.

SMILES | HNF4A DNA FP | NadD block | PP1 inh | CSN inh | Rpn11 block | TPT1 inhibitor
O=C(CSc1ccc2ccccc2n1)Nc1nsc(-c2ccc(Cl)cc2)n1 | 9 | 2 | -1 | 54* | 14 | 0
O=C(Cn1cnc2c(NCc3ccccc3)ncnc21)NCc1nc2ccccc2[nH]1 | 2 | -1 | . | -11 | -6 | .
CCOC(=O)[C@]12CCCC=C1N(Cc1ccco1)C(=O)[C@H](CC(=O)NCCCCc1ccccc1)C2 | 0 | 0 | . | -4 | . | .
CCCCC12CN3CCN(CC(C3)/C1=N\NC(=O)Nc1ccccc1)C2 | 3 | 3 | -1 | 42* | -3 | 0
Cn1cccc1CC(=O)N/N=C\c1c2ccccc2cc2ccccc12 | 9 | 29 | 16* | 7 | 11 | -7
COc1cc(CN2CCCC(C(=O)Nc3ccccc3Oc3cccnc3)C2)ccc1F (centres undefined) | 14 | -3 | 4 | -4 | 7 | 0
O=S(Cc1ccc(Cl)cc1)c1ccccc1 (centres undefined) | -6 | 0 | . | 2 | -2 | .
Cc1c(NC(=O)c2ccc(-c3ccccc3)cc2)cccc1C(=O)O | -2 | -8 | 1 | -4 | -1 | -4
COc1cccc(-c2nc(SCC(=O)Nc3nc(-c4ccccc4)c(C)s3)[nH]c(=O)c2C#N)c1 | 0 | 26 | 17* | 5 | 11 | -5
O=c1c2c3c(sc2nc(N2CCNCC2)n1-c1cccc(Cl)c1)CCCCC3 | . | . | 15* | . | . | -1
COC(=O)c1c(NC(=O)CN2C(=O)NC3(CCc4ccccc4C3)C2=O)sc2c1CCCCC2 (centres undefined) | -3 | 18 | 15* | 4 | 9 | -1
COc1cccc(NC(=O)c2nnn(CC(=O)Nc3cc(C)cc(C)c3)c2N)c1 | -2 | -11 | 5 | 5 | 3 | 1
COc1cccc(/C=N/NC(=O)c2cc3c(OC)ccc(OC)c3[nH]2)c1O | 0 | -7 | 16* | 0 | 24 | 5
O=S(=O)(c1ccc(F)cc1)N1CCN(c2nc(-c3cccnc3)nc3ccccc23)CC1 | 1 | 9 | 17* | 1 | 16 | .
Cc1cc(C)c(C)c(S(=O)(=O)Nc2ccc3cn[nH]c3c2)c1C | 2 | 1 | -3 | -4 | 7 | .
CC(C)C[C@H](NC(=O)c1nc[nH]c1C(=O)N[C@@H](CCCCNC(=O)OC(C)(C)C)C(=O)OC(C)(C)C)C(=O)OC(C)(C)C | 2 | 16 | 11 | 1 | 0 | 0
CCCN1C(=O)/C(=C/c2c(NCCCOCC)nc3c(C)cccn3c2=O)SC1=S | 50* | -1 | . | 38* | 78* | .
CCCn1c(NC(=O)c2ccco2)nc2ccccc21 | -4 | 0 | -4 | 1 | -4 | -2
Nc1cc2nsnc2cc1Br | -30 | 3 | 5 | 39* | -48 | -14
COc1ccc(-c2cc(NC=O)c3ncc(-c4cccc(C(=O)NCCN(C)C)c4)n3c2)c(OC)c1 | 3 | -10 | . | 10 | -6 | .
O=[N+]([O-])c1ccc(NN=Cc2cccc3ccccc23)nc1 | 35* | 7 | . | 23 | . | .
OCC1OC(n2cnc3c(N4CCCCC4)ncnc32)C(O)C1O (centres undefined) | 2 | 6 | . | -2 | 4 | .
CC[C@H](C)/C=C/C1=CC2=C(Cl)C(=O)[C@@]3(C)OC(=O)C(C(=O)[C@H](C)[C@@H](C)O)=C3C2=CO1 | 1 | 9 | 4 | 49* | -8 | 1
Cc1cccc2c1NC(=O)C21N2CCCC2C(C(=O)c2ccc3ccccc3c2)C12C(=O)Nc1ccccc12 (centres undefined) | . | . | 8 | . | . | 0
O=C(Nc1ccnn1C1CCN(CCCc2ccccc2)CC1)c1ccccc1Cl | 1 | -9 | -2 | 2 | 3 | -1
SMILES | HNF4A DNA FP | NadD block | PP1 inh | CSN inh | Rpn11 block | TPT1 inhibitor
O=C(O)CCN1C(=O)/C(=C/c2cn(-c3ccccc3)nc2-c2cccs2)SC1=S | 10 | 31* | . | 19 | 34 | .
N#C/C(=C\c1ccc(N2CCCC2)c([N+](=O)[O-])c1)c1nc2ccccc2[nH]1 | 2 | 31* | 1 | 2 | 4 | 3
COc1ccc(C(=O)NCC(=O)N2CCC(Cc3ccccc3)CC2)cc1OC | 1 | 0 | . | -5 | 0 | .
O=C1NC[C@@H](Cc2ccc(O)cc2)N(CCc2cc(C(F)(F)F)cc(C(F)(F)F)c2)C1=O | -1 | 8 | . | 98* | . | .
CC1(C(=O)NS(=O)(=O)c2cccs2)CCN1C(=O)CC1CCCC1 (centres undefined) | -1 | 2 | . | 3 | -13 | .
O=C1/C(=C/c2ccc(O)cc2)COc2ccccc21 | 5 | -9 | 0 | 89* | 4 | 4
Oc1cccc(C=Nc2cccc3ccccc23)c1O | -3 | 45* | 13 | 15 | 16 | 5
CC1CCC2(CC1)NC(=O)N(CC(=O)NCCc1ccc(F)cc1)C2=O (centres undefined) | 3 | -8 | -2 | -7 | 3 | .
CCCc1cc(=O)oc2cc(C)c(CN3CCCC3)c(O)c12 | -2 | 29* | 2 | 24 | 17 | -3
O=c1oc(-c2cccs2)nc2sc3c(c12)CCCC3 | 5 | -2 | -4 | -1 | 1 | 1
CCC1CCCCN1C(=O)COc1ccc(S(=O)(=O)N2CCOCC2)cc1Cl (centres undefined) | -2 | -1 | -4 | -3 | -2 | .
O=C(NCCN1CCCCC1)Nc1ccc(F)cc1F | -1 | -2 | -1 | -1 | 2 | 3
Cc1cccc(NC(=O)c2ccc3c(c2)C(=O)N(c2ccccc2C)C3=O)n1 | 3 | 2 | 3 | 2 | -3 | -1
O=[N+]([O-])c1ccc2nc(N3CCCC3)sc2c1 | 2 | 5 | 9 | 1 | -2 | 1
Cc1nn(Cc2ccccc2)c(C)c1C(=O)N1CCN(S(=O)(=O)/C=C/c2ccccc2)CC1 | 9 | 10 | 3 | -5 | 5 | .
Cc1ccc(OCc2nnc(SCC(=O)Nc3cccc4ccccc34)n2-c2ccccc2)cc1 | -1 | 11 | 15* | -1 | 3 | 2
Cn1c(=O)c2c(SCC(=O)NCc3ccco3)nc(-c3ccccc3Cl)nc2n(C)c1=O | -8 | 7 | 17* | 6 | -3 | -1
O=C(NCCC1=CCCCC1)c1c(O)nc2sccn2c1=O | 0 | 8 | 8 | 1 | -5 | 2
CCC1=NN2C(=N)/C(=C/c3ccc(OS(=O)(=O)c4ccccc4)cc3)C(=O)N=C2S1 | 33* | 34* | 9 | 6 | 28 | 12
Cc1c(O)ccc(/C=N/Nc2nc(-c3cccnc3)nc3ccccc23)c1O | 7 | 36* | 2 | 2 | 22 | 8
CC(NC(=O)Cn1cc([N+](=O)[O-])cn1)c1ccc(C(C)(C)C)cc1 (centres undefined) | 0 | -2 | 0 | 2 | -2 | -2
CC(Sc1nnc(NC2CCCCC2)s1)C(=O)Nc1ccc2c(c1)C(=O)c1ccccc1C2=O (centres undefined) | 1 | 38* | 14 | 5 | 4 | 0
COc1ccc(-c2ccc3c(c2)S(=O)(=O)c2cccc(C(=O)NCCOc4ccccc4Cl)c2C3=O)cc1OC | -17 | 12 | . | 65* | 10 | .
